Values joined by “and” are separate entries in the source; they are usually repeats but may differ in a detail not shown here. Equal values may be shown once. “Also recorded” adds a separate entry of the source.
How the values were obtained:
[1] = Plasma pharmacokinetics of alisertib ECT; type: in vivo, human; conditions: for Tmax: human, plasma
Outline: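 Adults with advanced non-haematologic cancers took oral enteric-coated tablets at 10–60 mg BID for 7 days, then 14 days off (21-day cycles). In cycle 1, plasma was sampled within 1 h before the morning dose and at 0.5–12 h post-dose on days 1 and 7. Further samples were taken 12–132 h after the day 7 evening dose. A validated LC-MS/MS assay and non-compartmental analysis were used. Geometric means were reported only for cohorts of at least 2 patients.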

[2] = Urine PK, renal clearance of alisertib; type: in vivo, human
Outline: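 Urine was collected only from patients dosed at 40 mg BID or higher. Samples were taken pre-dose on day 1 and pooled over 0–12 h after the day 7 morning dose of the 7-day oral BID course. Renal clearance was derived from the day 7 collection in 12 patients (10 at 50 mg BID, 2 at 60 mg BID). Quantitation was by LC-MS/MS.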

[3] = tested on: advanced, non-hematologic malignancies; assay: Antitumor activity by RECIST version 1.1; type: in vivo, human
[4] = tested on: patients with advanced, non-hematologic malignancies
[5] = cited from earlier work
[6] = tested on: AAK inhibition in xenograft models; conditions: cited from earlier work
[7] = acidic solution; preclinical evaluations; cited from earlier work
[8] = steady-state (day 7), ECT, 20 mg BID (n = 3)
[9] = steady-state (day 7), ECT, 40 mg BID (n = 3)
[10] = steady-state (day 7), ECT, 50 mg BID (n = 11)
[11] = steady-state (day 7), ECT, 60 mg BID (n = 2)
[12] = human, in vivo, 7 days of each 21-day cycle

COc1cc(Nc2ncc3c(n2)-c2ccc(Cl)cc2C(c2c(F)cccc2OC)=NC3)ccc1C(=O)O [alisertib]
Overall mean peak/trough ratio ([1]; BID dosing, all doses): 2.2
Geometric mean steady-state trough concentration ([1]; RP2D of 50 mg BID, ECT): > 1 µM
Accumulation ratio ([1]; following BID dosing, all doses): 2.4
Tmax ([1]; oral, 40 mg, Median Tmax (range), steady-state (day 7), ECT, 40 mg BID (n = 3)): 3 h
Tmax ([1]; oral, 50 mg, Median Tmax (range), steady-state (day 7), ECT, 50 mg BID (n = 11)): 2.4 h
Tmax ([1]; oral, 60 mg, Median Tmax (range), steady-state (day 7), ECT, 60 mg BID (n = 2)): 2.8 h
Tmax ([1]; po, Overall median Tmax, oral ECT, all doses, range 0–11): ~3 h
Dose dependence of systemic exposure ([1]; steady-state (day 7), 10–60 mg BID): increased with increasing doses
Mean accumulation ratio (SD) [1, 8]: 3.0 (1.0)
Mean peak/trough ratio (SD) [1, 8]: 2.1 (0.7)
Mean accumulation ratio (SD) [1, 9]: 2.3 (0.4)
Mean peak/trough ratio (SD) [1, 9]: 2.3 (1.4)
Mean accumulation ratio (SD) [1, 10]: 2.2 (0.9)
Mean peak/trough ratio (SD) [1, 10]: 2.3 (0.8)
Mean accumulation ratio [1, 11]: 2.4
Mean peak/trough ratio [1, 11]: 1.8
Renal clearance (in words) ([2]; in vivo): negligible
Renal clearance as share of apparent oral clearance ([2]; urine 0 to 12 h postdose day 7, 12 patients (50 and 60 mg BID)): less than 0.1%
Patients with stable disease ([3]; 16 response-evaluable patients): Nine patients achieved stable disease; also recorded: Nine patients had stable disease
Responses by RECIST ([3]; 16 response-evaluable patients): No responses by RECIST were observed; also recorded: no complete or partial responses by RECIST were observed
Patients completing treatment for symptomatic deterioration ([3]; N = 24): 21%
Duration of stable disease, individual patients ([3]; censored observations (*)): 3.98 months and 1.28 months and 5.45 months and 6.93 months
Duration of stable disease, individual patients ([3]; not censored): 5.59 months and 2.56 months and 3.48 months and 3.15 months and 8.31 months
Patients with drug-related SAEs in the MTD cohort ([4]; 50 mg BID): 4 patients
Patients who died during the first treatment cycle ([4]; 50 mg starting dose, not considered related to alisertib): 2 patients
Maximum tolerated dose (MTD) ([4]; ECT, × 7 days in a 21-day cycle): 50 mg BID
Patients in whom dose reductions were necessary ([4]; human, in vivo): 21%
Patients who discontinued treatment due to AEs ([4]; human, in vivo): 29%
Patients with any grade of drug-related central nervous system (CNS) AEs ([4]; human, in vivo): 33%
Patients with cycle 1 dose-limiting toxicity (grade 4 febrile neutropenia) ([4]; human, in vivo): 1 of 13
Patients with dose reduction for neutropenia ([4]; human, in vivo): 13%
Patients with dose reduction for thrombocytopenia ([4]; human, in vivo): 8%
Patients with drug-related CNS AE dizziness ([4]; human, in vivo): 2 n
Patients with drug-related CNS AE hypersomnia ([4]; human, in vivo): 5 n
Patients with drug-related CNS AE memory impairment ([4]; human, in vivo): 3 n
Patients with drug-related grade 3 or higher gastrointestinal AEs ([4]; human, in vivo): 25%
Patients with drug-related grade 3 or higher hematologic AEs ([4]; human, in vivo): 50%
Patients with drug-related neutropenia ([4]; human, in vivo): 50%
Patients with treatment-related fatigue ([4]; human, in vivo): 33%
Alopecia, all-grade treatment-related AE ([4]; human, in vivo, 7 days): 10 (42) n (%)
Anemia, all-grade treatment-related AE ([4]; human, in vivo, 7 days): 3 (13) n (%)
Decreased appetite, all-grade treatment-related AE ([4]; human, in vivo, 7 days): 5 (21) n (%)
Diarrhea, all-grade treatment-related AE ([4]; human, in vivo, 7 days): 10 (42) n (%)
Diarrhea, grade ≥3 treatment-related AE ([4]; human, in vivo, 7 days): 2 (8) n (%)
Fatigue, all-grade treatment-related AE ([4]; human, in vivo, 7 days): 8 (33) n (%)
Fatigue, grade ≥3 treatment-related AE ([4]; human, in vivo, 7 days): 2 (8) n (%)
Febrile neutropenia, all-grade treatment-related AE ([4]; human, in vivo, 7 days): 3 (13) n (%)
Febrile neutropenia, grade ≥3 treatment-related AE ([4]; human, in vivo, 7 days): 3 (13) n (%)
Hypersomnia, all-grade treatment-related AE ([4]; human, in vivo, 7 days): 5 (21) n (%)
Leukopenia, grade ≥3 treatment-related AE ([4]; human, in vivo, 7 days): 9 (38) n (%)
Memory impairment, all-grade treatment-related AE ([4]; human, in vivo, 7 days): 3 (13) n (%)
Nausea, grade ≥3 treatment-related AE ([4]; human, in vivo, 7 days): 2 (8) n (%)
Neutropenia, all-grade treatment-related AE ([4]; human, in vivo, 7 days): 12 (50) n (%)
Neutropenia, grade ≥3 treatment-related AE ([4]; human, in vivo, 7 days): 11 (46) n (%)
Oral candidiasis, all-grade treatment-related AE ([4]; human, in vivo, 7 days): 4 (17) n (%)
Recommended phase 2 dose (RP2D) ([4]; human, in vivo, 7 days): 50 mg BID
Severity of CNS AEs (hypersomnia, memory loss, dizziness) ([4]; human, in vivo, 7 days): 1–2 grade
Stomatitis, all-grade treatment-related AE ([4]; human, in vivo, 7 days): 10 (42) n (%)
Stomatitis, grade ≥3 treatment-related AE ([4]; human, in vivo, 7 days): 2 (8) n (%)
Thrombocytopenia, all-grade treatment-related AE ([4]; human, in vivo, 7 days): 4 (17) n (%)
Vomiting, all-grade treatment-related AE ([4]; human, in vivo, 7 days): 5 (21) n (%)
Vomiting, grade ≥3 treatment-related AE ([4]; human, in vivo, 7 days): 2 (8) n (%)
Leukopenia, all-grade treatment-related AE [4, 12]: 10 (42) n (%)
Nausea, all-grade treatment-related AE [4, 12]: 10 (42) n (%)
Tolerability of dose level ([4]; in vivo): poorly tolerated
Estimated relative bioavailability (geometric mean ratio of steady state alisertib AUC0-τ) of ECT in reference to PIC ([5]; 40 mg BID for 7 days, n = 14, 90% CI: 74.4–108.8%): 90%
Systemic exposures of ECT formulation compared with PIC formulation ([5]; relative bioavailability analysis of phase 1 data): generally similar
Concentration associated with saturating levels of pharmacodynamic (PD) activity ([6]; murine xenograft studies): 1 µM
Concentration associated with AAK inhibition and antitumor activity ([6]; preclinical xenograft models): 1 µM
Solubility (in words) [7]: reduced solubility in acidic solution

From article PMC4229392 (Investigational new drugs, 2014)
